Test results from paper PMC3277286 (Journal of Medicinal Chemistry, 2012).

Key:
human ΔF508-CFTR [1] = target: T1, human ΔF508-CFTR (Homo sapiens, UniProt P13569, DEL508-508); format: cell-based; details: summary in text of corrector and potentiator assays in ΔF508-CFTR FRT cells
Summary of the method: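 FRT cells coexpressing human ΔF508-CFTR and YFP-H148Q/I152L were grown 18–24 h at 37 °C, then rescued 18–24 h at 27 °C. After a PBS wash, they got 20 μM forskolin with test compound (0–50 μM final, eight concentrations) for 10 min. I⁻ influx was recorded over 2 s baseline plus 12 s after iodide addition, rate by exponential regression. Controls were DMSO and genistein. Runs were in triplicate; EC50/Vmax came from a 4-parameter logistic fit.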

human ΔF508-CFTR [2] = target: T1, human ΔF508-CFTR; assay: ΔF508-CFTR corrector activity, fluorescence plate-reader iodide influx assay; format: cell-based; details: summary in text of corrector and potentiator assays in ΔF508-CFTR FRT cells
Summary of the method: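 FRT cells stably coexpressing human ΔF508-CFTR and YFP-H148Q/I152L were grown 24 h at 37 °C, then given test compound for 16–20 h at eight concentrations (maximum 25 μM). After a PBS wash, they got 20 μM forskolin plus 50 μM genistein for 20 min. Iodide influx was read as YFP quenching after Cl-to-I replacement (137 mM), fitted exponentially. Runs were in triplicate; EC50/Vmax came from a 4-parameter logistic fit.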

| Structure (SMILES) | Activity class from function studies (potentiator) (human ΔF508-CFTR [1]) | Activity class from function studies (corrector / dual) (human ΔF508-CFTR [2]) |
| --- | --- | --- |
| Cc1cc(C)c2cc(C#N)c(NCCNC(=O)c3ccccn3)nc2c1 [CoPo 16, N-(2-((3-Cyano-5,7-dimethylquinolin-2-yl)amino)ethyl)picolinamide] | potentiator-only activity | – |
| Cc1cc(C)c2cc(C#N)c(NCCNC(=O)c3ccccc3)nc2c1 [CoPo 19, N-(2-((3-Cyano-5,7-dimethylquinolin-2-yl)amino)ethyl)benzamide] | potentiator-only activity | – |
| Cc1cc(C)c2cc(C#N)c(NCCNC(=O)c3cnccn3)nc2c1 [CoPo 22, N-(2-((3-Cyano-5,7-dimethylquinolin-2-yl)amino)ethyl)pyrazine-2-carboxamide] | – | corrector-only activity |
| COc1ccccc1C(=O)NCCCNc1nc2cc(C)cc(C)c2cc1C#N [CoPo 31, N-(3-(3-Cyano-5,7-dimethylquinolin-2-ylamino)propyl)-2-methoxybenzamide] | potentiator-only activity | – |
| Cc1cc(C)c2cc(C#N)c(NCCCNC(=O)c3ccccn3)nc2c1 [CoPo 34, N-(3-(3-Cyano-5,7-dimethylquinolin-2-ylamino)propyl)picolinamide] | potentiator-only activity | – |
